Assay results from ChEMBL document CHEMBL1125774, “3-Methyl-2H-1-benzopyran potassium channel activators” (J Med Chem, 1991).

What was measured:
Format in all cases: functional
Oryctolagus cuniculus [1] = organism: Oryctolagus cuniculus; assay: Compound measured for hyperpolarization of smooth muscle cells of the rabbit main pulmonary artery at concentration 100 uM.
Summary of the method: (§1)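 Rabbit main pulmonary artery strips; intracellular glass microelectrode recording of smooth muscle membrane potential after 60 min equilibration. Baseline taken as potential reached with 1 µM noradrenaline. Bath medium exchanged for solutions of increasing compound concentration. At least four cells measured per concentration. Value is hyperpolarization (ΔmV) at the stated concentration, averaged over two preparations.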

Sus scrofa = organism: Sus scrofa; assay: Relaxing effect determined by measuring inhibition of acetylcholine-induced contractions in pig coronary arteries.
Summary of the method: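 Pig coronary artery rings from slaughterhouse hearts, resting tension 2 g, isometric force recording. Control acetylcholine contraction repeated every 45 min for three or four cycles, with the last cycle as predrug value. Rising compound concentrations added 30 min before agonist; a solvent ring served as time control.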

Oryctolagus cuniculus [2] = organism: Oryctolagus cuniculus; assay: Compound measured for hyperpolarization of smooth muscle cells of the rabbit main pulmonary artery at concentration 1 uM.; summary of the method: as §1
Oryctolagus cuniculus [3] = organism: Oryctolagus cuniculus; assay: Compound measured for hyperpolarization of smooth muscle cells of the rabbit main pulmonary artery at concentration 0.1 uM.; summary of the method: as §1
Oryctolagus cuniculus [4] = organism: Oryctolagus cuniculus; assay: Relaxing effect by measuring inhibition of noradrenaline-induced contractions in rabbit main pulmonary arteries
Summary of the method: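 Rabbit pulmonary artery rings 5 mm wide, resting tension 2 g, equilibrated 60–90 min, isometric force recording. Rings contracted with 0.7-1 µM noradrenaline (about 80% of maximal response). Once force was stable, compound added cumulatively in 0.5 log increments. IC50 (50% inhibition) determined graphically for each experiment and reported as geometric mean with 95% confidence limits.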

Oryctolagus cuniculus [5] = organism: Oryctolagus cuniculus; assay: Drug concentration required to induce half maximal hyperpolarization in rabbit main pulmonary arteries
Summary of the method: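 Rabbit main pulmonary artery strips, 60 min equilibration, predepolarized with 1 µM noradrenaline. Membrane potential recorded intracellularly with glass microelectrodes in at least four cells per concentration while compound concentration was raised by bath exchange. EC50 is the concentration giving half-maximal hyperpolarization, taken from concentration/response curves.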

Oryctolagus cuniculus [6] = organism: Oryctolagus cuniculus; assay: Compound measured for hyperpolarization of smooth muscle cells of the rabbit main pulmonary artery at concentration 10 uM.; summary of the method: as §1
Oryctolagus cuniculus [7] = organism: Oryctolagus cuniculus; assay: Compound measured for hyperpolarization of smooth muscle cells of the rabbit main pulmonary artery at concentration 4 uM.; settings: in the assay text read “10 uM” for “4 uM”; summary of the method: as §1
Oryctolagus cuniculus [8] = organism: Oryctolagus cuniculus; assay: Compound measured for hyperpolarization of smooth muscle cells of the rabbit main pulmonary artery at concentration 3 uM.; summary of the method: as §1

| Compound | Delta mV (Oryctolagus cuniculus [1]) | IC50 (Sus scrofa) [nM] | other results |
| --- | --- | --- | --- |
| CC1(C)Oc2ccc(C#N)cc2[C@@H](n2ccccc2=O)[C@]1(C)O | 19 | > 100000 |  |
| C[C@H]1[C@H](n2ccccc2=O)c2cc(C#N)ccc2OC1(C)C |  | > 100000 | Delta mV (Oryctolagus cuniculus [2]): 10 |
| CC1(C)Oc2ccc(C#N)cc2[C@@H](Oc2ccc(=O)[nH]n2)[C@]1(C)O |  | 6 | Delta mV (Oryctolagus cuniculus [3]): 29; IC50 (Oryctolagus cuniculus [4]): 2 nM; EC50 (Oryctolagus cuniculus [5]): 3 nM |
| CC1(C)Oc2ccc(C#N)cc2[C@H](Oc2ccc(=O)[nH]n2)[C@@]1(C)O | 20 |  |  |
| CC1(C)Oc2ccc(C#N)cc2[C@@H](Oc2ccc(=O)[nH]n2)[C@@]1(O)Cc1ccccc1 | 6 | > 100000 |  |
| CC1(C)Oc2ccc(C#N)cc2[C@@H](On2ccccc2=O)[C@]1(C)O | 21 | > 100000 |  |
| CC1(C)Oc2ccc(C#N)cc2[C@@H](Oc2ccccn2)[C@]1(C)O | 25 | 6000 |  |
| CC1(C)Oc2ccc(C#N)cc2[C@]2(n3ccccc3=O)O[C@]12C | 10 | > 100000 |  |
| CC1(C)Oc2ccc([N+](=O)[O-])cc2[C@@H](n2ccccc2=O)[C@]1(C)O |  | 20000 | Delta mV (Oryctolagus cuniculus [6]): 22 |
| CC1(C)Oc2ccc(C#N)cc2[C@@H](Oc2ccnc(O)c2)[C@]1(C)O |  | 4 | Delta mV (Oryctolagus cuniculus [3]): 35 |
| CC1(C)Oc2ccc(C#N)cc2[C@@H](Nn2ccccc2=O)[C@]1(C)O | 12 | > 100000 |  |
| CC1(C)Oc2ccc(C#N)cc2[C@@H](n2nc(N)ccc2=O)[C@]1(C)O | 13 | 40000 |  |
| C[C@]1(O)[C@H](n2ccccc2=O)c2cc(C#N)ccc2OC12CCCCC2 | 3 | 20000 |  |
| CC1(C)Oc2ccc(C#N)cc2[C@@H](N2CCCC2=O)[C@]1(C)O |  | 4000 | Delta mV (Oryctolagus cuniculus [7]): 23 |
| CCOC[C@]1(O)[C@H](Oc2ccc(=O)[nH]n2)c2cc(C#N)ccc2OC1(C)C | 12 | 50000 |  |
| CCn1nc(O[C@@H]2c3cc(C#N)ccc3OC(C)(C)[C@@]2(C)O)ccc1=O |  | 7 | Delta mV (Oryctolagus cuniculus [3]): 22 |
| CC1(C)Oc2ccc(C#N)cc2[C@@H](Oc2ccc(=O)[nH]n2)[C@@]1(O)CO |  | 700 | Delta mV (Oryctolagus cuniculus [8]): 32 |
| CC1(C)Oc2ccc(C#N)cc2[C@@H](OC2=CC(=O)CC2)[C@]1(C)O |  | 20 | Delta mV (Oryctolagus cuniculus [2]): 25 |
| CC1(C)Oc2ccc([N+](=O)[O-])cc2[C@@H](Oc2ccc(=O)[nH]n2)[C@]1(C)O |  | 20 | Delta mV (Oryctolagus cuniculus [3]): 24 |
| CC1(C)Oc2ccc(C#N)cc2[C@@H](n2ccccc2=O)[C@@H]1O |  |  | IC50 (Oryctolagus cuniculus [4]): 174 nM; Delta mV (Oryctolagus cuniculus [2]): 34; EC50 (Oryctolagus cuniculus [5]): 105 nM |
| Cn1nc(O[C@@H]2c3cc(C#N)ccc3OC(C)(C)[C@@]2(C)O)ccc1=O |  | 30 | Delta mV (Oryctolagus cuniculus [3]): 24 |
| CC1(C)Oc2ccc(C#N)cc2[C@@H](Oc2ccc(=O)[nH]n2)[C@@]1(O)COCc1ccccc1 | 16 | > 100000 |  |
| C[C@]1(O)[C@H](Oc2ccc(=O)[nH]n2)c2cc(C#N)ccc2OC12CCCCC2 | 26 | 80000 |  |
| Cn1nc(N[C@@H]2c3cc(C#N)ccc3OC(C)(C)[C@@]2(C)O)ccc1=O |  | 20 | Delta mV (Oryctolagus cuniculus [3]): 34 |
| CC1=C(n2ccccc2=O)c2cc(C#N)ccc2OC1(C)C | 29 | 5000 |  |
| Cn1nc(O[C@@H]2c3cc(C#N)ccc3OC(C)(C)[C@H]2O)ccc1=O |  | 50 | Delta mV (Oryctolagus cuniculus [3]): 29; IC50 (Oryctolagus cuniculus [4]): 26 nM; EC50 (Oryctolagus cuniculus [5]): 11 nM |
| CC1=C(N2CCCC2=O)c2cc(C#N)ccc2OC1(C)C | 29 | > 100000 |  |
| CC1(C)C=C(n2ccccc2=O)c2cc(C#N)ccc2O1 [BIMAKALIM] |  | 50 | Delta mV (Oryctolagus cuniculus [3]): 23; IC50 (Oryctolagus cuniculus [4]): 57 nM; EC50 (Oryctolagus cuniculus [5]): 27 nM |
| CC1(C)Oc2ccc(C#N)cc2C(N2CCCC2=O)C1O (stereo unspecified) [CROMAKALIM] |  | 700 | Delta mV (Oryctolagus cuniculus [8]): 28; IC50 (Oryctolagus cuniculus [4]): 420 nM; EC50 (Oryctolagus cuniculus [5]): 263 nM |
